Values joined by “and” are separate entries in the source; they are usually repeats but may differ in a detail not shown here. Equal values may be shown once.
Legend:
Type in all cases: toxicity, cell-based
Fibroblast [1] = assay: Multiplex assay against human fibroblast; settings: 1 µM, compound concentration 1 uM
Summary of the method: (§1)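 Phenotypes for tubulin, mitochondrial mass and membrane permeability are expressed as per cents of healthy-nucleus cells. Cells were stained live at seeding with Hoechst33342, BioTracker Green Microtubule Cytoskeleton Dye, MitoTracker Red and Annexin V Alexa Fluor 680, then imaged after compound addition on a CQ1 microscope at 37°C and 5% CO2. Machine-learning gating in CellPathfinder separated Hoechst high-intensity objects from normal cells, divided normal cells by nuclear state (healthy, pyknosed, fragmented) and divided pyknosed cells into mitotic or apoptotic.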

Fibroblast [2] = assay: Incucyte cell viability with human fibroblast; settings: 10 µM, compound concentration 10 uM; also: filed as whole numbers so only -1 and 0 and 1 occur
HEK-293T = assay: Multiplex assay against HEK293T; settings: human, 1 µM, compound concentration 1 uM; summary of the method: as §1;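 as to Population Tubulin-Different-Phenotype (%): share of the cells with healthy nuclei that show this phenotype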

CNC(=O)Nc1ccc2c(c1)CC[C@@]21OC(=O)N(CC(=O)N(Cc2ccc(F)cc2)[C@@H](C)C(F)(F)F)C1=O [A-485]
Population Tubulin-Different-Phenotype (%) (Fibroblast [1]; 12 h, replicate 2): 23% and 66%
Total Cell Count (Fibroblast [1]; 12 h, replicate 2): 69 and 99
Population Apoptotic (%) (Fibroblast [1]; 24 h, replicate 1): 73% and 48%
Population Fragmented Nuclei (%) (Fibroblast [1]; 24 h, replicate 1): 17% and 22%
Population Healthy Nuclei (%) (Fibroblast [1]; 24 h, replicate 1): 64% and 59%
Population Hoechst High Intensity Objects (%) (Fibroblast [1]; 24 h, replicate 1): 9% and 11%
Population Membrane Permeable-Phenotype (%) (Fibroblast [1]; 24 h, replicate 1): 17% and 11%
Population Mitotic Cells (%) (Fibroblast [1]; 24 h, replicate 1): 26% and 51%
Population Normal (%) (Fibroblast [1]; 24 h, replicate 1): 90% and 88%
Population Pyknosed Nuclei (%) (Fibroblast [1]; 24 h, replicate 1): 17%
Population Tubulin-Different-Phenotype (%) (Fibroblast [1]; 24 h, replicate 1): 9%
Total Cell Count (Fibroblast [1]; 24 h, replicate 1): 251 and 207
Population Apoptotic (%) (Fibroblast [1]; 24 h, replicate 2): 50%
Population Fragmented Nuclei (%) (Fibroblast [1]; 24 h, replicate 2): 51% and 62%
Population Healthy Nuclei (%) (Fibroblast [1]; 24 h, replicate 2): 37% and 29%
Population Hoechst High Intensity Objects (%) (Fibroblast [1]; 24 h, replicate 2): 39% and 51%
Population Mitochondria Different-Phenotype (%) (Fibroblast [1]; 24 h, replicate 2): 0% and 21%
Population Mitotic Cells (%) (Fibroblast [1]; 24 h, replicate 2): 50%
Population Normal (%) (Fibroblast [1]; 24 h, replicate 2): 60% and 48%
Population Pyknosed Nuclei (%) (Fibroblast [1]; 24 h, replicate 2): 10% and 8%
Population Tubulin-Different-Phenotype (%) (Fibroblast [1]; 24 h, replicate 2): 21% and 42%
Total Cell Count (Fibroblast [1]; 24 h, replicate 2): 61 and 99
Growth Rate (Fibroblast [2]; 0 h, replicate number 1, timepoint 0 hours): 0
Growth Rate (Fibroblast [2]; 6 h, replicate number 1, timepoint 6 hours): 0
Growth Rate (Fibroblast [2]; 12 h, replicate number 1, timepoint 12 hours): 0
Growth Rate (Fibroblast [2]; 12 h, replicate number 2, timepoint 12 hours): 1
Growth Rate (Fibroblast [2]; 18 h, replicate number 1, timepoint 18 hours): 0
Growth Rate (Fibroblast [2]; 24 h, replicate number 1, timepoint 24 hours): 1
Growth Rate (Fibroblast [2]; 24 h, replicate number 2, timepoint 24 hours): 0
Population Apoptotic (%) (HEK-293T; 12 h, replicate 1): 15% and 30%
Population Fragmented Nuclei (%) (HEK-293T; 12 h, replicate 1): 18% and 22%
Population Healthy Nuclei (%) (HEK-293T; 12 h, replicate 1): 55% and 56%
Population Hoechst High Intensity Objects (%) (HEK-293T; 12 h, replicate 1): 16% and 23%
Population Mitochondria Different-Phenotype (%) (HEK-293T; 12 h, replicate 1): 8% and 7%
Population Mitotic Cells (%) (HEK-293T; 12 h, replicate 1): 84% and 69%
Population Normal (%) (HEK-293T; 12 h, replicate 1): 83% and 76%
Population Pyknosed Nuclei (%) (HEK-293T; 12 h, replicate 1): 26% and 20%
Total Cell Count (HEK-293T; 12 h, replicate 1): 630 and 586
Population Apoptotic (%) (HEK-293T; 12 h, replicate 2): 6% and 12%
Population Fragmented Nuclei (%) (HEK-293T; 12 h, replicate 2): 5% and 8%
Population Healthy Nuclei (%) (HEK-293T; 12 h, replicate 2): 85% and 87%
Population Hoechst High Intensity Objects (%) (HEK-293T; 12 h, replicate 2): 2%
Population Mitochondria Different-Phenotype (%) (HEK-293T; 12 h, replicate 2): 20% and 9%
Population Mitotic Cells (%) (HEK-293T; 12 h, replicate 2): 93% and 87%
Population Normal (%) (HEK-293T; 12 h, replicate 2): 97%
Population Pyknosed Nuclei (%) (HEK-293T; 12 h, replicate 2): 8% and 4%
Total Cell Count (HEK-293T; 12 h, replicate 2): 1495 and 1775
Population Apoptotic (%) (HEK-293T; 24 h, replicate 1): 21% and 25%
Population Fragmented Nuclei (%) (HEK-293T; 24 h, replicate 1): 18%
Population Healthy Nuclei (%) (HEK-293T; 24 h, replicate 1): 62% and 73%
Population Hoechst High Intensity Objects (%) (HEK-293T; 24 h, replicate 1): 11% and 16%
Population Membrane Permeable-Phenotype (%) (HEK-293T; 24 h, replicate 1): 14% and 9%
Population Mitochondria Different-Phenotype (%) (HEK-293T; 24 h, replicate 1): 15% and 6%
Population Mitotic Cells (%) (HEK-293T; 24 h, replicate 1): 78% and 74%
Population Normal (%) (HEK-293T; 24 h, replicate 1): 88% and 83%
Population Pyknosed Nuclei (%) (HEK-293T; 24 h, replicate 1): 18% and 8%
Population Tubulin-Different-Phenotype (%) (HEK-293T; 24 h, replicate 1): 74%
Total Cell Count (HEK-293T; 24 h, replicate 1): 539 and 610
Population Apoptotic (%) (HEK-293T; 24 h, replicate 2): 10% and 4%
Population Fragmented Nuclei (%) (HEK-293T; 24 h, replicate 2): 14% and 24%
Population Healthy Nuclei (%) (HEK-293T; 24 h, replicate 2): 81% and 72%
Population Hoechst High Intensity Objects (%) (HEK-293T; 24 h, replicate 2): 5% and 3%
Population Membrane Permeable-Phenotype (%) (HEK-293T; 24 h, replicate 2): 16% and 10%
Population Mitotic Cells (%) (HEK-293T; 24 h, replicate 2): 89% and 95%
Population Normal (%) (HEK-293T; 24 h, replicate 2): 94% and 96%
Population Pyknosed Nuclei (%) (HEK-293T; 24 h, replicate 2): 4% and 2%
Total Cell Count (HEK-293T; 24 h, replicate 2): 1741 and 2832
